The values below come from ChEMBL document CHEMBL1255259, “Phosphorothioate-modified oligodeoxynucleotides inhibit human cytomegalovirus replication by blocking virus entry” (Antimicrob Agents Chemother, 2008).

Usually CC50 stands for the concentration at which the toxic effect on the cells reaches its halfway point. What is called IC50 is the midpoint of a concentration-inhibition curve. For orientation: IC90 means the concentration needed for an effect of 90%.

Series [1] can be described thus: Cytotoxicity against HELF assessed as cell viability after 6 days by MTT assay. It is filed as cell-based. Conditions: human, HELF cells. The method, boiled down: (§1)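 HELF exposed to rising ODN concentrations (up to 10 μM) for 6 days; viable cells measured by MTT. CC50 taken as concentration that cuts viability to 50%.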
On the technique in general: Formazan colour is commonly taken as a measure of viable cells.

For series [2], the system named is Human alphaherpesvirus 1. The series is described as follows: Antimicrobial activity against Human herpesvirus 1 infected in compound pretreated HELF assessed as inhibition of viral replication at 0.1 uM. Format: functional, organism-based. In outline:
(§2)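 HELF pretreated with ODN (0.1 or 1 μM) 1 h before infection with a clinical HSV-1 isolate at MOI 0.1; ODN kept in medium after 2 h adsorption. Harvest at 48 h p.i., sonication, plaque titration on Vero cells. Means ± SD of three independent experiments.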

Series [3] deals with Human alphaherpesvirus 1. Nature of the series: Antimicrobial activity against Human herpesvirus 1 infected in compound pretreated HELF assessed as inhibition of viral replication at 1 uM. Format: functional, organism-based. The method, boiled down: as §2
The test system of another series is unidentified adenovirus. The series is described as follows: Antimicrobial activity against unidentified adenovirus infected in compound pretreated HELF assessed as inhibition of viral replication. Format: functional, organism-based. In outline: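 HELF pretreated 1 h with ODN (0.1 or 1 μM), infected with an adenovirus clinical isolate (MOI 1); ODN kept after 2 h adsorption. Harvest at 4 days p.i., sonication, plaque titration on HELF. Means ± SD, three experiments.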

For series [4], the system named is Vesicular stomatitis Indiana virus. Nature of the series: Antimicrobial activity against Vesicular stomatitis Indiana virus infected in compound pretreated HELF assessed as inhibition of viral replication. Format: functional, organism-based. In outline:
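HELFs exposed to ODN (0.1 or 1 μM) for 1 h, then infected with VSV serotype Indiana at MOI 1 (2 h adsorption, 37°C). ODN kept in the medium until 48 h p.i. Cells and supernatants were pooled, sonicated and titrated by plaque assay on HELFs. Data are means ± standard deviations of three independent experiments, duplicate wells.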

Series [5] relates to Human betaherpesvirus 5. Nature of the series: Antimicrobial activity against Human cytomegalovirus AD169 infected in compound pretreated HELF measured as immediate early 1 mRNA level by RT-PCR. Format: functional, organism-based.
For series [6], the system named is Human betaherpesvirus 5. The series is described as follows: Antimicrobial activity against Human cytomegalovirus AD169 infected in compound pretreated HELF measured as immediate early 2 mRNA level by RT-PCR. Format: functional, organism-based.
Series [7] relates to Human betaherpesvirus 5. The series is described as follows: Antimicrobial activity against Human cytomegalovirus AD169 infected in HELF assessed as inhibition of viral replication at 0.1 uM measured after 6 days post-infection. Format: functional, organism-based.
Series [8] concerns Human betaherpesvirus 5. Nature of the series: Antimicrobial activity against Human cytomegalovirus AD169 infected in HELF assessed as inhibition of viral replication at 1 uM measured after 6 days post-infection. Format: functional, organism-based.
In series [9] the test system is Human betaherpesvirus 5. The series is described as follows: Antimicrobial activity against 0.1 uM compound pretreated Human cytomegalovirus AD169 infected in HELF assessed as reduction in viral titer at 4 degC. It is filed as functional, organism-based. The method, boiled down: (§3)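 HCMV AD169 (10^4 PFU) incubated with ODN at 0.1 μM at 4 or 37°C for various times; samples then diluted to bring ODN below an antivirally active level; residual infectivity titrated by plaque assay on HELF. Means ± SD of three independent experiments.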

The subject of series [10] is Human betaherpesvirus 5. Nature of the series: Antimicrobial activity against 0.1 uM compound pretreated Human cytomegalovirus AD169 infected in HELF assessed as reduction in viral titer 37 degC. It is filed as functional, organism-based. The method, boiled down:
as §3

In series [11] the test system is Human betaherpesvirus 5. The series is described as follows: Antimicrobial activity against Human cytomegalovirus AD169 infected in 0.1 uM compound pretreated HELF assessed as inhibition of viral replication measured after 6 days post-infection. It is filed as functional, organism-based. In outline: (§4)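 HELF pretreated with ODN 1 h before infection with HCMV AD169 (MOI 1); ODN kept in medium after 2 h adsorption at 37°C. At 6 days p.i., cells plus supernatants sonicated and titrated by plaque assay on HELF; plaques counted microscopically, expressed as PFU/ml (log10) or % of control. IC50/IC90 by linear regression; duplicate wells, three independent experiments, means ± SD.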

For series [12], the system named is Human betaherpesvirus 5. Nature of the series: Antimicrobial activity against Human cytomegalovirus AD169 infected in 1 uM compound pretreated HELF assessed as inhibition of viral replication measured after 6 days post-infection. It is filed as functional, organism-based. In outline:
as §4

Series [13] has as its system Human betaherpesvirus 5. Nature of the series: Antimicrobial activity against Human cytomegalovirus AD169 infected in compound pretreated HELF assessed as inhibition of viral replication measured after 6 days post-infection. It is filed as functional, organism-based. To be noted: Human betaherpesvirus 5, AD169, HELF. In outline: as §4
Series [14] can be described thus: Cytotoxicity against HELF assessed as cell viability by MTT assay after 6 days at <=10 uM. Format: cell-based. To be noted: human, 144 h. In outline: as §1
Series [15] relates to Human betaherpesvirus 5. Nature of the series: Antimicrobial activity against Human cytomegalovirus TB40 expressing EGPF tagged UL32 infected in HELF assessed as inhibition of inhibition of viral adsorption at 0.1 uM after 2 hrs by fluorescence microscopy. It is filed as functional, organism-based. The method, boiled down:
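Prechilled HELF on coverslips exposed to ODN (0.1 μM) or heparin (30 μg/ml) 1 h at 4°C, then infected with HCMV TB40 UL32-EGFP (MOI 20) 2 h at 4°C to permit attachment only. Washed in ice-cold PBS, fixed in 4% formaldehyde, propidium iodide counterstain; green virions imaged by confocal fluorescence microscopy. Done twice.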

Calls of active or inactive are those of the source. No cut-off for these calls is given here.

For `Cc1cn([C@H]2C[C@H](OP(O)(O)=S)[C@@H](COP(O)(=S)O[C@H]3C[C@H](n4cc(C)c(=O)[nH]c4=O)O[C@@H]3COP(O)(=S)O[C@H]3C[C@H](n4cc(C)c(=O)[nH]c4=O)O[C@@H]3COP(O)(=S)O[C@H]3C[C@H](n4cc(C)c(=O)[nH]c4=O)O[C@@H]3COP(O)(=S)O[C@H]3[C@@H](O)[C@H](n4cnc5c(=O)[nH]c(N)nc54)O[C@@H]3COP(O)(=S)O[C@H]3[C@@H](O)[C@H](n4ccc(N)nc4=O)O[C@@H]3COP(O)(=S)O[C@H]3C[C@H](n4cc(C)c(=O)[nH]c4=O)O[C@@H]3COP(O)(=S)O[C@H]3[C@@H](O)[C@H](n4cnc5c(=O)[nH]c(N)nc54)O[C@@H]3COP(O)(=S)O[C@H]3[C@@H](O)[C@H](n4cnc5c(=O)[nH]c(N)nc54)O[C@@H]3COP(O)(=S)O[C@H]3[C@@H](O)[C@H](n4ccc(N)nc4=O)O[C@@H]3COP(O)(=S)O[C@H]3C[C@H](n4cc(C)c(=O)[nH]c4=O)O[C@@H]3COP(O)(=S)O[C@H]3C[C@H](n4cc(C)c(=O)[nH]c4=O)O[C@@H]3COP(O)(=S)O[C@H]3C[C@H](n4cc(C)c(=O)[nH]c4=O)O[C@@H]3COP(O)(=S)O[C@H]3C[C@H](n4cc(C)c(=O)[nH]c4=O)O[C@@H]3COP(O)(=S)O[C@H]3C[C@H](n4cc(C)c(=O)[nH]c4=O)O[C@@H]3COP(O)(=S)O[C@H]3[C@@H](O)[C@H](n4cnc5c(=O)[nH]c(N)nc54)O[C@@H]3COP(O)(=S)O[C@H]3[C@@H](O)[C@H](n4ccc(N)nc4=O)O[C@@H]3COP(O)(=S)O[C@H]3C[C@H](n4cc(C)c(=O)[nH]c4=O)O[C@@H]3COP(O)(=S)O[C@H]3[C@@H](O)[C@H](n4cnc5c(=O)[nH]c(N)nc54)O[C@@H]3COP(O)(=S)O[C@H]3[C@@H](O)[C@H](n4ccc(N)nc4=O)O[C@@H]3COP(O)(=S)O[C@H]3C[C@H](n4cc(C)c(=O)[nH]c4=O)O[C@@H]3CO)O2)c(=O)[nH]c1=O` (stereo partly specified), the CC50 at 144 h in [1] was greater than 10 µM. Besides, the inhibition result (in the series on Human alphaherpesvirus 1 [2]; in the series on Human alphaherpesvirus 1 [3]; in the series with unidentified adenovirus; in series [4]; with Human betaherpesvirus 5 [7]; with Human betaherpesvirus 5 [8]) was “inactive” throughout. Also, the inhibition result in the series with Human betaherpesvirus 5 [9] and with Human betaherpesvirus 5 [10] was “inactive” each time. Moreover, the inhibition result in the series with Human betaherpesvirus 5 [5], with Human betaherpesvirus 5 [6], in the series with Human betaherpesvirus 5 [11] and with Human betaherpesvirus 5 [12] was “Active” each time. The IC50 with Human betaherpesvirus 5 [13] was found to be 25 nM. Moreover, the IC90 in the series with Human betaherpesvirus 5 [13] was found to be 65 nM. In addition, the Activity entry in series [14] is “Non-toxic”.

`Cc1cn([C@H]2C[C@H](OP(O)(O)=S)[C@@H](COP(O)(=S)O[C@H]3C[C@H](n4cc(C)c(=O)[nH]c4=O)O[C@@H]3COP(O)(=S)O[C@H]3[C@@H](O)[C@H](n4cnc5c(=O)[nH]c(N)nc54)O[C@@H]3COP(O)(=S)O[C@H]3[C@@H](O)[C@H](n4ccc(N)nc4=O)O[C@@H]3COP(O)(=S)O[C@H]3C[C@H](n4cc(C)c(=O)[nH]c4=O)O[C@@H]3COP(O)(=S)O[C@H]3[C@@H](O)[C@H](n4cnc5c(=O)[nH]c(N)nc54)O[C@@H]3COP(O)(=S)O[C@H]3C[C@H](n4cc(C)c(=O)[nH]c4=O)O[C@@H]3COP(O)(=S)O[C@H]3C[C@H](n4cc(C)c(=O)[nH]c4=O)O[C@@H]3COP(O)(=S)O[C@H]3C[C@H](n4cc(C)c(=O)[nH]c4=O)O[C@@H]3COP(O)(=S)O[C@H]3C[C@H](n4cc(C)c(=O)[nH]c4=O)O[C@@H]3COP(O)(=S)O[C@H]3[C@@H](O)[C@H](n4cnc5c(=O)[nH]c(N)nc54)O[C@@H]3COP(O)(=S)O[C@H]3[C@@H](O)[C@H](n4ccc(N)nc4=O)O[C@@H]3COP(O)(=S)O[C@H]3C[C@H](n4cc(C)c(=O)[nH]c4=O)O[C@@H]3COP(O)(=S)O[C@H]3[C@@H](O)[C@H](n4cnc5c(=O)[nH]c(N)nc54)O[C@@H]3COP(O)(=S)O[C@H]3C[C@H](n4cc(C)c(=O)[nH]c4=O)O[C@@H]3COP(O)(=S)O[C@H]3C[C@H](n4cc(C)c(=O)[nH]c4=O)O[C@@H]3COP(O)(=S)O[C@H]3[C@@H](O)[C@H](n4cnc5c(=O)[nH]c(N)nc54)O[C@@H]3COP(O)(=S)O[C@H]3[C@@H](O)[C@H](n4ccc(N)nc4=O)O[C@@H]3COP(O)(=S)O[C@H]3C[C@H](n4cc(C)c(=O)[nH]c4=O)O[C@@H]3COP(O)(=S)O[C@H]3[C@@H](O)[C@H](n4cnc5c(=O)[nH]c(N)nc54)O[C@@H]3COP(O)(=S)O[C@H]3[C@@H](O)[C@H](n4ccc(N)nc4=O)O[C@@H]3COP(O)(=S)O[C@H]3C[C@H](n4cc(C)c(=O)[nH]c4=O)O[C@@H]3CO)O2)c(=O)[nH]c1=O` (stereo partly specified): in series [1], the 50% cytotoxic concentration (CC50) at 144 h is greater than 10 µM. Also, the inhibition result (in the series with Human alphaherpesvirus 1 [2]; in the series with Human alphaherpesvirus 1 [3]; in the series on unidentified adenovirus; in [4]; in the series with Human betaherpesvirus 5 [7]; with Human betaherpesvirus 5 [8]) was “inactive” in each case. Also, the inhibition entry in the series with Human betaherpesvirus 5 [15], with Human betaherpesvirus 5 [9] and with Human betaherpesvirus 5 [10] was “inactive” each time. The inhibition result with Human betaherpesvirus 5 [11] and in the series with Human betaherpesvirus 5 [12] was “Active” each time. Further, in the series on Human betaherpesvirus 5 [13], the IC50 came to 200 nM. The IC90 in the series with Human betaherpesvirus 5 [13] worked out at 4000 nM. Further, the Activity entry in series [14] is on record as “Non-toxic”.
